Measured values from different studies.
Compare with care: the assays were run in different laboratories.
Cell line: MCF7
Read-out: cell growth or viability

SMILES	method	time	IC50 [µM]
C=CCn1c(-c2ccc([N+](=O)[O-])cc2)nc2ccc(C)cc21	MTT	–	71.1
O=C(N/N=C/CN1CCCCC1)Nc1cc2c(Nc3ccc(F)c(Cl)c3)ncnc2cc1O[C@H]1CCOC1	MTT	72 h	1.53
COc1ccc(C(=O)O[C@@H]2CN3Cc4c(cc5c(c4OC)OCO5)[C@@]24C=C[C@H](OC)C[C@@H]34)cc1	WST-1	–	> 10
COc1cccc2c1C(=O)c1c(O)c3c(c(O)c1C2=O)C[C@@](O)(C(=O)CO)C[C@@H]3O[C@H]1C[C@H](N)[C@H](O)[C@H](C)O1	MTT	72 h	0.74
COc1cc2ncnc(Nc3ccc(F)c(Cl)c3)c2cc1NC(=O)N/N=C/c1cccn1CCN(C)C	MTT	72 h	3.21
Cc1ccc2nc(-c3cccc([N+](=O)[O-])c3)[nH]c2c1	MTT	48 h	19.2
O=C(NC(=S)NCCNC(=S)NC(=O)c1ccc2ccccc2c1)c1ccc2ccccc2c1	–	48 h	1.2
COc1ccc(O)c(/C=N/c2nc(Oc3ccccc3)nn2-c2ccc(C(=O)O)cc2)c1	MTT	–	27.5
COc1cccc(-c2nc3ccc(C)cc3[nH]2)c1	MTT	48 h	50.6
O=c1c(O)c(-c2ccc(O)cc2)oc2cc(O)cc(O)c12	WST-1	48 h	27.2
Oc1c(I)cc(I)c2cccnc12	MTT	48 h	75.1
O=C(N/N=C/c1cccn1CCCN1CCCCC1)Nc1cc2c(Nc3ccc(F)c(Cl)c3)ncnc2cc1O[C@H]1CCOC1	MTT	72 h	1.32
Cc1ccc(S(=O)(=O)NN=Cc2cn(CCN3CCOCC3)c3ccccc23)cc1	MTT	48 h	61.1
Oc1ncnc2cc(Nc3nc(-c4ccc(Cl)cc4)cs3)ccc12	MTT	–	4.14
Cc1ccc(-c2nn(-c3ccc(S(C)(=O)=O)cc3)cc2/C=N\N=c2/[nH]c(-c3ccc([N+](=O)[O-])cc3)cs2)cc1	MTT	48 h	36
O=S(=O)(NN=Cc1cn(CCN2CCOCC2)c2ccccc12)c1ccc(Cl)cc1	MTT	48 h	13.2
O=C(N/N=C/CN1CCCC1)Nc1cc2c(Nc3ccc(F)c(Cl)c3)ncnc2cc1O[C@H]1CCOC1	MTT	72 h	3.12
O=C(/N=c1\scc(-c2ccccc2)n1C1CCCCC1)c1ccc2ccccc2c1	–	48 h	17.3
Cc1cc(C)n(-c2nc(Nc3ccc(Cl)cc3)nc(-n3nc(C)cc3C)n2)n1	MTT	72 h	2.29
Oc1ncnc2cc(Nc3nc(-c4ccccc4)cs3)ccc12	MTT	–	6.21
CCNC(=S)NC(=O)c1ccc2ccccc2c1	–	48 h	6.26
Cc1ccc2nc(-c3ccc([N+](=O)[O-])cc3)n(Cc3ccccc3Cl)c2c1	MTT	–	20.2
CSc1nc(NC(=S)NCCc2ccccc2)n(-c2ccc(C(=O)O)cc2)n1	MTT	–	15.6
CC(C)Cc1ccc(-c2nn(-c3ccc(S(C)(=O)=O)cc3)cc2/C=N/N=c2\[nH]c(-c3ccc([N+](=O)[O-])cc3)cs2)cc1	MTT	48 h	2.85

SMILES	method	time	IC50 [µM]
COc1cc(Nc2nccc(-c3cnn4nc(OC)ccc34)n2)cc(C(F)(F)F)c1	ATP luminescence	–	0.95
Cc1ccc2nc(-c3ccc(F)cc3)n(Cc3ccccc3)c2c1	MTT	–	43.1
Oc1cccc(-c2ccc3ncnc(Nc4cccc(C(F)(F)F)c4)c3c2)c1	MTT	24 h	18.1
CCOc1ccc(-c2nc3ccc(C)cc3[nH]2)cc1	MTT	48 h	> 100
COc1cc2ncnc(Nc3ccc(F)c(Cl)c3)c2cc1NC(=O)N/N=C/c1cccn1CCCN1CCOCC1	MTT	72 h	1.44
COc1cc(/C=N/c2nc(SC)nn2-c2ccc(C(=O)O)cc2)ccc1O	MTT	–	29.4
COc1cccc2c1C(=O)c1c(O)c3c(c(O)c1C2=O)C[C@@](O)(C(=O)CO)C[C@@H]3O[C@H]1C[C@H](N)[C@H](O)[C@H](C)O1	SRB	–	0.18
CN(C)CCn1cccc1/C=N/NC(=O)Nc1cc2c(Nc3ccc(F)c(Cl)c3)ncnc2cc1O[C@H]1CCOC1	MTT	72 h	4.82
CCn1c(=N)c(C(=O)NCCOC)cc2c(=O)n3ccccc3nc21	MTT	72 h	> 100
CN1CCN(CCn2cccc2/C=N/NC(=O)Nc2cc3c(Nc4ccc(F)c(Cl)c4)ncnc3cc2O[C@H]2CCOC2)CC1	MTT	72 h	2.42
Cc1ccc2nc(-c3ccc(F)cc3)[nH]c2c1	MTT	48 h	38.6
COc1nc(OCc2cccc(-c3ccccc3)c2C)ccc1CNCCNC(C)=O	MTT	–	6.2
O=C(NC(=S)Nc1ccc([N+](=O)[O-])cc1)c1ccc2ccccc2c1	–	48 h	7.7
C1CCCC1.C1CCCC1.[Cl][W][Cl]	MTT	–	630
FC(F)(F)c1cccc(Nc2ncnc3ccc(NCc4ccccc4)cc23)c1	MTT	24 h	6.83
Cc1ccc2c(Br)cc(Br)c(O)c2n1	MTT	48 h	> 150
COc1cc2c(Nc3ccc(NC(=O)c4ccccc4)cc3)ncnc2cc1OCCCN1CCOCC1	MTS	72 h	0.8
CC1(C)CC[C@]2(C)CC[C@]3(C)C(=CC[C@@H]4[C@@]5(C)CC[C@H](O)C(C)(C)[C@@H]5CC[C@]43C)[C@@H]2C1	WST-1	48 h	63.6
O=C(/C=C/c1ccccc1)c1ccccc1	resazurin	72 h	> 50
O=C1Nc2c(C(F)(F)F)cccc2[C@@]1(c1ccc(O)cc1)N1CCC(F)(F)C1	resazurin	72 h	0.022
COc1cccc2c3c(c[n+](C)c12)sc1cccc(F)c13	MTT	72 h	3
Cc1ccc2nc(-c3ccc([N+](=O)[O-])cc3)n(Cc3ccccc3)c2c1	MTT	–	7.86
COc1cccc2c1C(=O)c1c(O)c3c(c(O)c1C2=O)C[C@@](O)(C(=O)CO)C[C@@H]3O[C@H]1C[C@H](N)[C@H](O)[C@H](C)O1	MTT	48 h	0.09
